From ChEMBL document CHEMBL5338733, “Heterobifunctional Ligase Recruiters Enable pan-Degradation of Inhibitor of Apoptosis Proteins” (J Med Chem, 2023)
Blank lines part the entries; values can stand above or below the compound they belong to. The source made the active and inactive calls. The calls are words filed in the database; no cut-off is given here.

Tests used:
[1] = biological target: Baculoviral IAP repeat-containing protein 2 (Homo sapiens) (UniProt Q13490); test: Induction of cIAP1 degradation in human MM1.S cells at 100 nM incubated for 3 hrs by diaPASEF-based analysis; type: cell-based
Summary of the method: (§1)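 MM.1S cells exposed to DMSO or 0.1 μM compound for 3 h, then washed with PBS and snap-frozen. Lysed in 8 M urea/EPPS pH 8.5 buffer. 50 μg protein reduced, alkylated, precipitated, then digested with LysC and trypsin. Analysed by diaPASEF on timsTOF Pro2. Missing values imputed from a Gaussian distribution; log2 fold change versus DMSO with limma statistics.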

[2] = biological target: E3 ubiquitin-protein ligase XIAP (Homo sapiens) (UniProt P98170); test: Induction of XIAP degradation in human MM1.S cells at 100 nM incubated for 3 hrs by diaPASEF-based analysis; type: cell-based; summary of the method: as §1
[3] = biological target: von Hippel-Lindau disease tumor suppressor (Homo sapiens) (UniProt P40337); test: Induction of VHL30 degradation in human MM1.S cells assessed as remaining protein level at 0.1 uM incubated for 16 hrs by western blot analysis; type: cell-based
Summary of the method: (§2)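 MM.1S cells treated 16 h at the stated concentration. Lysed, run on SDS-PAGE and transferred to PVDF. Probed with primary antibodies overnight at 4 °C, then HRP secondaries, with ECL detection. Band densitometry normalized to loading control and to DMSO-treated cells. Averages of at least three independent experiments.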

[4] = biological target: Baculoviral IAP repeat-containing protein 2 (Homo sapiens) (UniProt Q13490); test: Induction of cIAP1 degradation in human MM1.S cells assessed as remaining protein level at 0.1 uM incubated for 16 hrs by western blot analysis; type: cell-based
Summary of the method: (§3)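 Lysed, run on SDS-PAGE and transferred to PVDF. Probed with primary antibodies overnight at 4 °C, then HRP secondaries, with ECL detection. Band densitometry normalized to loading control and to DMSO-treated cells. Averages of at least three independent experiments.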

[5] = biological target: Baculoviral IAP repeat-containing protein 3 (Homo sapiens) (UniProt Q13489); test: Induction of cIAP2 degradation in human MM1.S cells assessed as remaining protein level at 0.1 uM incubated for 16 hrs by western blot analysis; type: cell-based; summary of the method: as §3
[6] = biological target: Baculoviral IAP repeat-containing protein 2 (Homo sapiens) (UniProt Q13490); test: Induction of cIAP1 degradation in human MM1.S cells at 1 uM incubated for 16 hrs by western blot analysis; type: cell-based; summary of the method: as §2
[7] = biological target: Baculoviral IAP repeat-containing protein 3 (Homo sapiens) (UniProt Q13489); test: Induction of cIAP2 degradation in human MM1.S cells at 1 uM incubated for 16 hrs by western blot analysis; type: cell-based; summary of the method: as §2
[8] = biological target: E3 ubiquitin-protein ligase XIAP (Homo sapiens) (UniProt P98170); test: Induction of XIAP degradation in human MM1.S cells at 1 uM incubated for 16 hrs by western blot analysis; type: cell-based; summary of the method: as §2
[9] = biological target: von Hippel-Lindau disease tumor suppressor (Homo sapiens) (UniProt P40337); test: Induction of VHL30 degradation in human MM1.S cells at 1 uM incubated for 16 hrs by western blot analysis; type: cell-based; summary of the method: as §2
[10] = biological target: von Hippel-Lindau disease tumor suppressor (Homo sapiens) (UniProt P40337); test: Induction of VHL19 degradation in human MM1.S cells at 1 uM incubated for 16 hrs by western blot analysis; type: cell-based; summary of the method: as §2
RPMI-8226 = test: Cytotoxicity against human RPMI-8226 cells assessed as reduction in cell viability measured after 96 hrs in presence of TNF-alpha by CellTiter-Glo luminescent assay; type: functional, cell-based; details: RPMI-8226, 96 h
Summary of the method: (§4)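 Cells kept in RPMI-1640 with 10% FBS, 1% penicillin/streptomycin and 1% L-glutamine at 37 °C, 5% CO2. Seeded with compounds and incubated 96 h at 37 °C with TNF-α at 1 ng/mL. Viability read by CellTiter-Glo luminescence and normalized to DMSO-treated control. Mean ± SD of biological triplicates.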

JJN-3 = test: Cytotoxicity against human JJN-3 cells assessed as reduction in cell viability measured after 96 hrs in presence of TNF-alpha by CellTiter-Glo luminescent assay; type: functional, cell-based; details: JJN-3, 96 h; summary of the method: as §4
NCI-H929 = test: Cytotoxicity against human NCI-H929 cells assessed as reduction in cell viability measured after 96 hrs in presence of TNF-alpha by CellTiter-Glo luminescent assay; type: functional, cell-based; details: NCI-H929, 96 h
Summary of the method: (§5)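 Cells seeded with compound at indicated concentrations ± TNF-α 1 ng/mL, incubated 96 h at 37 °C; viability by CellTiter-Glo luminescence, normalized to DMSO control; mean ± SD of biological triplicates. NCI-H929 cultured in RPMI-1640/10% FBS with 2-mercaptoethanol and sodium pyruvate; other lines in RPMI-1640/10% FBS, 37 °C, 5% CO2.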

HEL = test: Cytotoxicity against human HEL cells assessed as reduction in cell viability measured after 96 hrs in presence of TNF-alpha by CellTiter-Glo luminescent assay; type: functional, cell-based; summary of the method: as §4
K562 = test: Cytotoxicity against human K562 cells assessed as reduction in cell viability measured after 96 hrs in presence of TNF-alpha by CellTiter-Glo luminescent assay; type: functional, cell-based; details: K562, 96 h; summary of the method: as §4
MOLM-13 = test: Cytotoxicity against human MOLM-13 cells assessed as reduction in cell viability measured after 96 hrs in presence of TNF-alpha by CellTiter-Glo luminescent assay; type: functional, cell-based; details: MOLM-13, 96 h; summary of the method: as §4
SUD4 = test: Cytotoxicity against human SU-DHL-4 cells assessed as reduction in cell viability measured after 96 hrs in presence of TNF-alpha by CellTiter-Glo luminescent assay; type: functional, cell-based; details: SU-DHL-4, 96 h; summary of the method: as §4
DB = test: Cytotoxicity against human DB cells assessed as reduction in cell viability measured after 96 hrs in presence of TNF-alpha by CellTiter-Glo luminescent assay; type: functional, cell-based; summary of the method: as §4
SU-DHL-6 = test: Cytotoxicity against human SU-DHL-6 cells assessed as reduction in cell viability measured after 96 hrs in presence of TNF-alpha by CellTiter-Glo luminescent assay; type: functional, cell-based; details: SU-DHL-6, 96 h; summary of the method: as §5
[11] = biological target: Protein cereblon/E3 ubiquitin-protein ligase XIAP (Homo sapiens) (UniProt P98170+Q96SW2); test: PROTAC activity at CRBN/IAP in human MM1.S cells assessed as induction of XIAP degradation at 0.1 uM incubated for 3 hrs by diaPASEF-based proteomics analysis; type: cell-based; summary of the method: as §1
[12] = biological target: Protein cereblon/Baculoviral IAP repeat-containing protein 2 (Homo sapiens) (UniProt Q13490+Q96SW2); test: PROTAC activity at CRBN/IAP in human MM1.S cells assessed as induction of cIAP1 degradation at 100 nM incubated for 3 hrs by diaPASEF-based analysis; type: cell-based; summary of the method: as §1
[13] = biological target: Protein cereblon/Baculoviral IAP repeat-containing protein 3 (Homo sapiens) (UniProt Q13489+Q96SW2); test: PROTAC activity at CRBN/IAP in human MM1.S cells assessed as induction of cIAP2 degradation at 100 nM incubated for 3 hrs by diaPASEF-based analysis; type: cell-based; summary of the method: as §1
[14] = biological target: Protein cereblon-IAP (Homo sapiens) (UniProt P98170+Q13489+Q13490+Q96SW2); test: PROTAC activity at CRBN/IAP in human MM1.S cells assessed as induction of CRBN degradation at 100 nM incubated for 3 hrs by diaPASEF-based analysis; type: cell-based; summary of the method: as §1
[15] = biological target: Cereblon/Ikaros (Homo sapiens) (UniProt Q96SW2+Q13422); test: PROTAC activity at CRBN/IKZF1 in human MM1.S cells assessed as induction of IKZF1 degradation at 100 nM incubated for 3 hrs by diaPASEF-based analysis; type: cell-based; summary of the method: as §1
[16] = biological target: Protein cereblon/Zinc finger protein Aiolos (Homo sapiens) (UniProt Q96SW2+Q9UKT9); test: PROTAC activity at CRBN/IKZF3 in human MM1.S cells assessed as induction of IKZF3 degradation at 100 nM incubated for 3 hrs by diaPASEF-based analysis; type: cell-based; summary of the method: as §1
[17] = biological target: von Hippel-Lindau disease tumor suppressor (Homo sapiens) (UniProt P40337); test: Induction of VHL degradation in human MM1.S cells at 100 nM incubated for 3 hrs by diaPASEF-based analysis; type: cell-based; summary of the method: as §1

Sequence of von Hippel-Lindau disease tumor suppressor (Homo sapiens) (P40337 whole entry, looked up): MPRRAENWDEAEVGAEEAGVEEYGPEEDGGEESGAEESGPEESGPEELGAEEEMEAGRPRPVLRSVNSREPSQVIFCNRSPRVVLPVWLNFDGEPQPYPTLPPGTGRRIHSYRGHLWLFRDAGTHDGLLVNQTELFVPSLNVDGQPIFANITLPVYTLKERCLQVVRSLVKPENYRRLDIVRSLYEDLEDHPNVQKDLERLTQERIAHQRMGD
Sequence of Baculoviral IAP repeat-containing protein 2 (Homo sapiens) (Q13490 whole entry): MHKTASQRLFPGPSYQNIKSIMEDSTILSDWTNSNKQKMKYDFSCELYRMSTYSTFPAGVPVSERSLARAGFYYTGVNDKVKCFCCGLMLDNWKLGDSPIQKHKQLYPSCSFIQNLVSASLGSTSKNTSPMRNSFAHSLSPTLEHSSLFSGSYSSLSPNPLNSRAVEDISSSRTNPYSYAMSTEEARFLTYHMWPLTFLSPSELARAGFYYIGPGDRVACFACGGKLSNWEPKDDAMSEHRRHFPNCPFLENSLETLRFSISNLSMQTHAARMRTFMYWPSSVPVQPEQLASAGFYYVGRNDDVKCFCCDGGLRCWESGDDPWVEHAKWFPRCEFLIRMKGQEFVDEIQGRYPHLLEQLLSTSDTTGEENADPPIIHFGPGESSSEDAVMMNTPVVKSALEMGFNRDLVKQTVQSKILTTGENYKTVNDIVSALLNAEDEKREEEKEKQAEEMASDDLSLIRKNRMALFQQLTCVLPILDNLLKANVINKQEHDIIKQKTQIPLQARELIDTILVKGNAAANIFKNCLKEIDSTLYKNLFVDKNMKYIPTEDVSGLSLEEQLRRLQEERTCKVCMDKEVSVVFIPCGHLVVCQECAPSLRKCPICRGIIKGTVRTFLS
Sequence of Baculoviral IAP repeat-containing protein 3 (Homo sapiens) (Q13489 whole entry): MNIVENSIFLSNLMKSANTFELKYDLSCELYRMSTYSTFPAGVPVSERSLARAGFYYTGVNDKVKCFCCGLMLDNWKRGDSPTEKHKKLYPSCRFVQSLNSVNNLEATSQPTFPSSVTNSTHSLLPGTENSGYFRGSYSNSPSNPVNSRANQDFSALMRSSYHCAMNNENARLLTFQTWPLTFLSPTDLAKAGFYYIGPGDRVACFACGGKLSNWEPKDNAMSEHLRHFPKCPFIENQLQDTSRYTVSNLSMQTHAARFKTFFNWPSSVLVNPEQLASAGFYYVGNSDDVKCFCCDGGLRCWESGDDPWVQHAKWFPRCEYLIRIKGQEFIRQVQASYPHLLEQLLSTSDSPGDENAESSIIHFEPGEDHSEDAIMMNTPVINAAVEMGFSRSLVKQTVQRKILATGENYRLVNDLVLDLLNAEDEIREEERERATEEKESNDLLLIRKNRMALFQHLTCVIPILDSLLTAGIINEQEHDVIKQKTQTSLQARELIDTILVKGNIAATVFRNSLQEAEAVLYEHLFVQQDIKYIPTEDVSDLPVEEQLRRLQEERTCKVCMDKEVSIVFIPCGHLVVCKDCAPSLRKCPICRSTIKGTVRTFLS
Sequence of E3 ubiquitin-protein ligase XIAP (Homo sapiens) (P98170 whole entry): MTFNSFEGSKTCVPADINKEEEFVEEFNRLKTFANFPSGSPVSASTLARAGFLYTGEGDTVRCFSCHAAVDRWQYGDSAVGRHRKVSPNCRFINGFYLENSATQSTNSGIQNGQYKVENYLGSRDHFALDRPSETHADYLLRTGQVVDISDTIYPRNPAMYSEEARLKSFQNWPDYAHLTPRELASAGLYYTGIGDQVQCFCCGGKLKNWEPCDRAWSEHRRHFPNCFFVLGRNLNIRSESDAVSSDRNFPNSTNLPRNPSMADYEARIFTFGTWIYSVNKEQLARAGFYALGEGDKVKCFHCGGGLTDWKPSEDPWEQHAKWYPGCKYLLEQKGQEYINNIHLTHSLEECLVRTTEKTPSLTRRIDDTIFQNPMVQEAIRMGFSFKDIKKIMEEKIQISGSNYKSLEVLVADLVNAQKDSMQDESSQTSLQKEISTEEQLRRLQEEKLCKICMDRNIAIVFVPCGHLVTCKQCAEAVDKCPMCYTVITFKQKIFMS
Sequence of Protein cereblon/Baculoviral IAP repeat-containing protein 2 (Homo sapiens) (Q13490 whole entry, looked up): as the sequence (Q13490 whole entry) above
Sequence of Protein cereblon/Baculoviral IAP repeat-containing protein 2 (Homo sapiens) (Q96SW2 whole entry, looked up): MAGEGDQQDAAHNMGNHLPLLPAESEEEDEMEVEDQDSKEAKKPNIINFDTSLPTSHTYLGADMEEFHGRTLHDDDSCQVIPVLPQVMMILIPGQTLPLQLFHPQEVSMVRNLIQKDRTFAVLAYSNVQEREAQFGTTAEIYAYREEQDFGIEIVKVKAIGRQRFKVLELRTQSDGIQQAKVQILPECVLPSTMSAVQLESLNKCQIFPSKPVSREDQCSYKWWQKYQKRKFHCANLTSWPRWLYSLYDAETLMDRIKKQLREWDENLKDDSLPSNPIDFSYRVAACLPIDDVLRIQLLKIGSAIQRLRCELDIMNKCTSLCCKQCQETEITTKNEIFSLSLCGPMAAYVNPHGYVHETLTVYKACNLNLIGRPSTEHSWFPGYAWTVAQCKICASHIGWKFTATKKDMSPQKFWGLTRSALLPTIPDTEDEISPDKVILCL
Sequence of Protein cereblon/Zinc finger protein Aiolos (Homo sapiens) (Q96SW2 whole entry, looked up): as above
Sequence of Protein cereblon/Zinc finger protein Aiolos (Homo sapiens) (Q9UKT9 whole entry, looked up): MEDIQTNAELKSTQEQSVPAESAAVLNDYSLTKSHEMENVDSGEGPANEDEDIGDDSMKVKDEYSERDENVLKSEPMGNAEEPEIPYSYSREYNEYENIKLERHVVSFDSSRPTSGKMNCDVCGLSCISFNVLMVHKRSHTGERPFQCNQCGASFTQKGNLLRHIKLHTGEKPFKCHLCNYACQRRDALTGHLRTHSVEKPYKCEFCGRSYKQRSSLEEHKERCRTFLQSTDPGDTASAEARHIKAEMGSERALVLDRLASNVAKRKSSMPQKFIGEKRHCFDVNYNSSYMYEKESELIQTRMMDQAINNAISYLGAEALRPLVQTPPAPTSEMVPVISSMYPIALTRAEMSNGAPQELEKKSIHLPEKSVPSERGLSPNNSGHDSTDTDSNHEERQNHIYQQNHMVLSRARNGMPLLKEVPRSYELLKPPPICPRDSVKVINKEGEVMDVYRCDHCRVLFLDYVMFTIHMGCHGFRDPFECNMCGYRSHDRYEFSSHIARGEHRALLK
Sequence of Protein cereblon/Baculoviral IAP repeat-containing protein 3 (Homo sapiens) (Q13489 whole entry, looked up): as the sequence (Q13489 whole entry) above
Sequence of Protein cereblon/Baculoviral IAP repeat-containing protein 3 (Homo sapiens) (Q96SW2 whole entry, looked up): as the sequence (Q96SW2 whole entry, looked up) above
Sequence of Protein cereblon-IAP (Homo sapiens) (P98170 whole entry, looked up): as the sequence (P98170 whole entry) above
Sequence of Protein cereblon-IAP (Homo sapiens) (Q13489 whole entry, looked up): as the sequence (Q13489 whole entry) above
Sequence of Protein cereblon-IAP (Homo sapiens) (Q13490 whole entry, looked up): as the sequence (Q13490 whole entry) above
Sequence of Protein cereblon-IAP (Homo sapiens) (Q96SW2 whole entry, looked up): as the sequence (Q96SW2 whole entry, looked up) above
Sequence of Protein cereblon/E3 ubiquitin-protein ligase XIAP (Homo sapiens) (P98170 whole entry, looked up): as the sequence (P98170 whole entry) above
Sequence of Protein cereblon/E3 ubiquitin-protein ligase XIAP (Homo sapiens) (Q96SW2 whole entry, looked up): as the sequence (Q96SW2 whole entry, looked up) above

Activity [1]: Active
Activity [2]: inactive
Structure (SMILES): CN[C@@H](C)C(=O)N[C@@H](C(=O)N1CCC[C@H]1C(=O)N[C@@H]1c2ccccc2C[C@@H]1OCC#CC#CCO[C@H]1Cc2ccccc2[C@H]1NC(=O)[C@@H]1CCCN1C(=O)[C@H](NC(=O)[C@H](C)NC)C1CCCCC1)C1CCCCC1

Activity [3]: 95%
Activity [4]: 95%
Activity [5]: 81%
Activity [6]: inactive
Activity [7]: inactive
Activity [8]: inactive
Activity [9]: inactive
Activity [10]: inactive
Structure (SMILES): Cc1ncsc1-c1ccc(CNC(=O)[C@@H]2C[C@@H](O)CN2C(=O)[C@@H](NC(=O)C2(C#N)CC2)C(C)(C)C)cc1
IC50 (RPMI-8226): > 10 µM
IC50 (JJN-3): > 10 µM
IC50 (NCI-H929): > 10 µM
IC50 (HEL): > 10 µM
IC50 (K562): > 10 µM
IC50 (MOLM-13): > 10 µM
IC50 (SUD4): > 10 µM
IC50 (DB): > 10 µM
IC50 (SU-DHL-6): > 10 µM

Activity [11]: Active
Activity [12]: inactive
Activity [13]: inactive
Activity [14]: inactive
Activity [15]: inactive
Activity [16]: inactive
Activity [17]: inactive
Structure (SMILES): CN[C@@H](C)C(=O)N[C@H](C(=O)N1C[C@@H](Oc2cccc(OCCCCCCOCCCCCCOCCCCCCNc3cccc4c3C(=O)N(C3CCC(=O)NC3=O)C4=O)c2)C[C@H]1C(=O)N[C@@H]1CCCc2ccccc21)C1CCCCC1 (stereo partly specified)
